Screening data as filed in PubChem.
Lung fibro prol: blocks proliferation of human lung fibroblasts; LL 47 human lung fibroblast viability, ATP luminescence; hits give low values; viability, % at 10 µM; 85,000 tested, 1.1% active;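 active means viability at or below 50% in the single dose screen; inactive means viability above 50%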;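 further: compound exposure lasted 72 h before the ATP readout; 100% = median luminescence of untreated cell-only wells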
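Assay system: human lung fibroblast line LL 47, low passage. Input: 1,150 fibroblasts seeded per well. Times: overnight cell rest, 72 h compound treatment at 37 °C. Evaluation: % viability of median cell-only signal. Technique: luminescent ATP detection, CellTiter-Glo. Control set: cell-only wells, no compound.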
H69AR inhibit: growth inhibitors of human H69AR lung tumor cells. H69AR lung tumor viability, ATP luminescence, 72 h; hits give low values. viability, % at 10 µM. 85,000 tested, 6% active;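 active means viability at or below 40%; inactive means viability above 40%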;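 further: multidrug resistant small cell line overexpressing MRP-1 efflux transporter; 100% = mean luminescence of untreated control wells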
PTEN del growth: PTEN-deleted cell growth suppression; HCT116 PTEN-null viability, CellTiter-Glo, 60 h; hits give low values; viability, % at 10 µM; 140,000 tested, 1.2% active; AID 827;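 active means viability at or below a set limit, 4 SD under the median of all tested compounds, cut at about 3.7% in these data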;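 further: PTEN knockout HCT116 line with beta catenin targeted HCT116 as companion control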
HCT116 bCat-KO: beta-catenin-lacking colon tumor cell growth suppression. viability, % at 10 µM. HCT116 beta-catenin knockout viability, CellTiter-Glo, 60 h; hits give low values. 140,000 tested, 1.5% active;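 active means viability at or under a set limit, the compound median less 4 SD, cut at about 6% in these data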;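 further: 0% = Hyamine 1622 control at 20 µM and 100% = untreated cell control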
HUVEC inhibit: inhibitors of human endothelial cell proliferation. HUVEC proliferation, CellTiter-Glo luminescence, 72 h; hits give low values. viability, % at 10 µM (by protocol). 86,000 tested, 1.1% active;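 active means viability at or below 30%; inactive means viability above 30%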;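 further: 100% = median luminescence of DMSO-only cell control wells on each plate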
Starred values were filed as active, the others as inactive; . = no result shown. This is one part of a sample in which hits are shown more often than they occur.

SMILES	Lung fibro prol	H69AR inhibit	PTEN del growth	HCT116 bCat-KO	HUVEC inhibit
CCOC(=O)Cc1csc(NC(=S)NC(=O)C(C)(C)C)n1	.	.	97	85	.
C=CCn1c(=O)[nH]c2cc(C(=O)N3CCN(c4ccc(C(C)=O)cc4)CC3)ccc2c1=O	93	82	84	77	86
CCCOc1ccccc1C1CC(=O)Nc2cc3c(cc21)OCCO3 (configuration not stated)	.	.	17	17	.
COc1cc(-c2nc3ccccn3c2NCC2CCCO2)ccc1O (configuration not stated)	89	27*	76	89	88
Cc1ccc(S(=O)(=O)N(CCC(=O)O)c2ccccc2)cc1	.	.	93	90	.
COc1cc(Cc2ccc(N)c(OC)c2)ccc1N	.	.	94	91	.
CC(=O)Nc1nn(C)c2nc3cc(C)ccc3cc12	100	84	98	95	86
Fc1ccc(Oc2nc(-c3ccccc3)nnc2C(F)(F)F)cc1	.	.	95	90	.
C=CCOc1nc2c(c(=O)n(C)c(=O)n2C)n1Cc1ccccc1Cl	93	38*	70	69	94
Cc1ccccc1-c1nc(CN2CCC(C(=O)NC3CCN(Cc4ccccc4)CC3)CC2)c(C)o1	57	22*	.	.	9.9*
O=C(Nc1nnc(-c2ccccc2)o1)c1cc(Cl)sc1Cl	.	.	88	86	.
CC(=O)N1CCN(CC(=O)Nc2ccccc2Sc2ccc(Cl)cc2)CC1	.	.	80	74	.
Nn1cnc2c(c1=O)C1(CCCCC1)Cc1ccccc1-2	.	.	89	84	.
Cc1nn(Cc2ccc(Cl)cc2)c(C)c1NC(=O)CSc1nc2c(c(C(F)(F)F)n1)CCc1ccccc1-2	.	.	3.5*	15	.
O=C(Nc1ccccn1)c1c(O)c2cccc3c2n(c1=O)CCC3	91	35*	79	88	113
CC(C)n1cc(/C=C2\NC(=O)N(c3cccc(Cl)c3)C2=O)c2ccccc21	89	15*	26	30	65
Cc1cc(N2CCCCC2)n2ncc(-c3ccccc3)c2n1	87	38*	73	76	81
COC(=O)c1ccc(/C=C/C(=O)c2ccc(OC)c(OC)c2)cc1	.	.	1.6*	3.3*	.
CCOc1ccc(S(=O)(=O)Nc2cc(OC)ccc2OC)cc1	100	23*	9	14	50
CCCCCC(=O)N(O)C1CC(=O)N(c2ccccc2)C1=O (configuration not stated)	101	35*	76	74	97
Cc1ccc(N(NC(=O)C(O)(c2ccccc2)c2ccccc2)C(=O)CCl)cc1	.	.	3.4*	3.3*	.
O=c1c2ccccc2sn1-c1ccc(S(=O)(=O)N2CCCC2)cc1	.	.	85	81	.
CCOc1cc(/C=C/C(=O)c2ccc(C)cc2)ccc1OCC(=O)N(C)C	.	.	1.7*	1.6*	.
COc1cc2c(cc1OC)C(c1ccc(-c3ccc(Cl)cc3Cl)o1)=NCC2	.	.	13	11	.
Cc1ccc(N=C2CCCN2Cc2ccccc2)c(C#N)c1	104	82	82	85	101
SMILES	Lung fibro prol	H69AR inhibit	PTEN del growth	HCT116 bCat-KO	HUVEC inhibit
C=CCn1c(=O)c(C(=O)Nc2ccccc2C(=O)OCC)c(O)c2ccccc21	91	90	56	58	108
Cc1ccc(NCc2nc3ccccc3n2CCOc2ccccc2)cc1	.	.	36	30	.
CCOc1ccc(NC(=O)c2ccc(NC(=O)c3cn4c5c(c(N6CCN(C)CC6)c(F)cc5c3=O)OCC4C)cc2)cc1 (configuration not stated)	.	.	2.2*	2.3*	.
CCCCCCCC(=O)Nc1ccc(C(=O)N/N=C/c2cccc([N+](=O)[O-])c2)cc1	.	.	1.7*	1.5*	.
CC(C)(C)n1nnnc1C(c1cccnc1)N(Cc1ccccc1)Cc1cccs1 (configuration not stated)	87	6.6*	50	55	78
CC(C)(C)c1nnc2sc(SCC(=O)c3cccs3)nn2c1=O	84	14*	93	77	69
Nc1c(C(=O)NCc2ccc(F)cc2)c2nc3ccccc3nc2n1CCCN1CCOCC1	68	1.2*	1.0*	1.3*	5.1*
CC(=O)c1ccc(N2CCN(C(=O)c3cc4c(=O)n(C)c5ccccc5c4n3C)CC2)cc1	86	86	.	.	85
C=CCN1C(=Nc2cccnc2)SCC1(O)c1ccc(C)cc1 (configuration not stated)	86	34*	27	20	1.8*
CCOc1ccc(S(=O)(=O)N2c3ccccc3CC2C)cc1 (configuration not stated)	52	25*	13	13	48
CC(C)(C)C(=O)/C(=C/c1cccc([N+](=O)[O-])c1)n1cncn1	.	.	0.5*	0.7*	.
CCOC(=O)C1=C(O)/C(=C/c2ccc(C)o2)SC1=NC(=O)c1ccccc1C	58	17*	.	.	64
C=C1C(=O)[C@@]23[C@H](O)C[C@@H]4C(C)(C)CC[C@H](O)[C@]4(C)[C@@H]2C[C@H](O)[C@@H]1[C@H]3O	.	.	5	9	.
N#Cc1c(N)n(C2CCCCC2)c2nc3ccccc3nc12	69	35*	74	87	69
CC1=NOC(=O)/C1=C/c1ccc(N(C)C)cc1	.	.	84	90	.
Cc1ccc(-c2nc3ccccc3o2)cc1NC(=S)NC(=O)c1cccs1	.	.	73	94	.
Cn1c(C(=O)NCCCN2CCN(c3ccccc3F)CC2)cc2c(=O)n(C)c3ccccc3c21	43*	28*	4	1.7*	42
Cc1ccc(OCC(O)Cn2c(=N)n(CCN3CCCCC3)c3ccccc32)cc1 (configuration not stated)	.	.	2.9*	2.3*	.
COc1ccc(NC(=O)/C(Cl)=C(/Cl)S(=O)(=O)Cc2ccccc2)cn1	4.7*	1.9*	3.0*	4.5*	125
O=C(O)C1C2C=CC3(CN(Cc4ccncc4)C(=O)C13)O2 (configuration not stated)	.	.	95	87	.
O=C(Nc1ccc(N2CCN(C(=O)c3ccco3)CC2)c(Cl)c1)c1cc2ccccc2o1	43*	37*	3.2*	2.8*	7.9*
Cc1cccc(NC(=O)c2oc3ccc(S(=O)(=O)N4CCOCC4)cc3c2C)c1C	103	35*	75	86	71
Cc1ccc(NC(=O)c2ccc3ccccc3n2)nc1	89	62	80	84	92
CC(C)Oc1ccccc1C1CC(=O)Nc2cc3c(cc21)OCO3 (configuration not stated)	62	20*	12	9	45
O=C1C=C(Nc2ccc(O)cc2)CC(c2ccco2)C1 (configuration not stated)	80	26*	32	38	64
CCC(c1nnnn1C1CCCC1)N(Cc1cccs1)Cc1cc2cc(C)ccc2[nH]c1=O (configuration not stated)	74	4.2*	3.0*	4.0*	51
COc1ccc(C(=O)/C=C/c2cccs2)c(OC(=O)N2CCOCC2)c1	.	.	32	45	.
CCOC(=O)c1sc(NC(=O)Nc2cccc(Cl)c2)cc1C	.	.	2.4*	3.6*	.
Cc1cc(C#N)c(C)n1-c1cc(S(=O)(=O)N2CCOCC2)ccc1N1CCCC1	92	44	80	72	87
CCN(CC)S(=O)(=O)c1ccc(-c2nnc(SCC(=O)Nc3nc(C)cs3)o2)cc1	62	72	62	61	88
